From ChEMBL document CHEMBL2321843, “Opioid peptidomimetics: leads for the design of bioavailable mixed efficacy μ opioid receptor (MOR) agonist/δ opioid receptor (DOR) antagonist ligands” (J Med Chem, 2013) come the findings set out here.

pEC50, pKi: −log10 of the molar value. The source made the active and inactive calls.

Assay [1] concerns Mus musculus. In words: Antinociceptive activity in C57BL/6 mouse assessed as tail withdrawal latency at 3.2 to 32 mg/kg, ip after 30 mins by warm water tail withdrawal assay in presence of opioid antagonist naltrexone. Type of assay: functional, organism-based. An outline of the steps:
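Male C57BL/6 mice pretreated ip with naltrexone 1 mg/kg, 30 min before testing. Cumulative ip dosing to totals of 3.2, 10 and 32 mg/kg at 30 min intervals, with latency read 30 min after each injection. Tail tip immersed in 50 °C water, 20 s cutoff.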

Assay [2] has as its system Mus musculus. In words: Antinociceptive activity in C57BL/6 mouse assessed as duration of maximal activity at 10 mg/kg, ip by warm water tail withdrawal assay. Type of assay: functional. Conditions: route intraperitoneal. An outline of the steps:
(§1)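 Male C57BL/6 mice given a single ip dose of 10 mg/kg. Tail-withdrawal latency (50 °C water, 20 s cutoff) measured at varying times after dosing to build a time course.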

In assay [3] the test system is Mus musculus. In words: Antinociceptive activity in ip dosed C57BL/6 mouse assessed as tail withdrawal latency after 30 mins by warm water tail withdrawal assay. Type of assay: functional.
The subject of assay [4] is Mus musculus. As to the kind of experiment: Antinociceptive activity in C57BL/6 mouse assessed as increase in duration of maximal activity at 10 mg/kg, ip by warm water tail withdrawal assay. Type of assay: functional, organism-based. The arrangement: dose 10 mg/kg. An outline of the steps:
as §1

The target in assay [5] is T1, Kappa-type opioid receptor (Homo sapiens, UniProt P41145). Conditions: CHO, 10 uM.
T1 sequence (P41145 whole entry): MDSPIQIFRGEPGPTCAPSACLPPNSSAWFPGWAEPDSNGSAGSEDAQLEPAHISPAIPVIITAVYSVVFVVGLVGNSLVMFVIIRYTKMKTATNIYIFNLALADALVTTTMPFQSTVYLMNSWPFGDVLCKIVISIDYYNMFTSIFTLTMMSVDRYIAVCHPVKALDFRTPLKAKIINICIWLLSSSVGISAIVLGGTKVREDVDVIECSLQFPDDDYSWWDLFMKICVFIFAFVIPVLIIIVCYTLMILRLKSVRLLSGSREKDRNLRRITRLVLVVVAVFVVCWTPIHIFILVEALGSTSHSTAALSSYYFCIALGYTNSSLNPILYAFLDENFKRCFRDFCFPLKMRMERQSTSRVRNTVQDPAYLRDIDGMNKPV
In assay [6] the target is Mu-type opioid receptor (Rattus norvegicus) (UniProt P33535). In words: Agonist activity at rat MOR expressed in rat C6 cells assessed as stimulation of [35S]GTPgammaS binding at 10 uM after 1 hr by liquid scintillation counting analysis relative to DAMGO. Type of assay: functional, cell-based. A general note: Binding of GTPγS marks nucleotide exchange on a G protein.
Sequence of Mu-type opioid receptor (Rattus norvegicus) (P33535 whole entry): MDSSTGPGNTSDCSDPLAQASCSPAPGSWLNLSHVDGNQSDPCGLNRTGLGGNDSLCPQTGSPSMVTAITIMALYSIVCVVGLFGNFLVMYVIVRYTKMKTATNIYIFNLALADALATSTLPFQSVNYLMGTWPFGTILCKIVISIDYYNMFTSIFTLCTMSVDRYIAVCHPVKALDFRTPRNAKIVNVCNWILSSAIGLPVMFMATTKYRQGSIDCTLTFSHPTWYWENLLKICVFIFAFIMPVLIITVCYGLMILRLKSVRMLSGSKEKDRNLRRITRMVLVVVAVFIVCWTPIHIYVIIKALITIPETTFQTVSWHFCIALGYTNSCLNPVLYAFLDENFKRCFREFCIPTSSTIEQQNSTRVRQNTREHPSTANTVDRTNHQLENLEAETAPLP
Assay [7] has as its target T2, Delta-type opioid receptor (Rattus norvegicus, UniProt P33533). As to the kind of experiment: Displacement of [3H]diprenorphine from rat DOR expressed in rat C6 cells after 1 hr by liquid scintillation counting analysis. It is filed as cell-based.
For assay [8], the target named is T3, Mu-type opioid receptor (Rattus norvegicus, UniProt P33535). In words: Displacement of [3H]diprenorphine from rat MOR expressed in rat C6 cells after 1 hr by liquid scintillation counting analysis. Type of assay: cell-based.
T3 sequence (P33535 whole entry): as above
Assay [9] addresses T2, Delta-type opioid receptor. In words: Agonist activity at rat DOR expressed in rat C6 cells assessed as stimulation of [35S]GTPgammaS binding after 1 hr by liquid scintillation counting analysis. It is filed as functional, cell-based.
The target in assay [10] is T3, Mu-type opioid receptor. As to the kind of experiment: Agonist activity at rat MOR expressed in rat C6 cells assessed as stimulation of [35S]GTPgammaS binding after 1 hr by liquid scintillation counting analysis. It is filed as functional, cell-based.
In assay [11] the target is T1, Kappa-type opioid receptor. Type of assay: cell-based, CHO.
Assay [12] deals with T1, Kappa-type opioid receptor. It is filed as functional, cell-based, CHO. Conditions: for EC50: cho.
The target of assay [13] is Delta-type opioid receptor (Rattus norvegicus) (UniProt P33533). In words: Agonist activity at rat DOR expressed in rat C6 cells assessed as stimulation of [35S]GTPgammaS binding at 10 uM after 1 hr by liquid scintillation counting analysis relative to DPDPE. Type of assay: functional, cell-based.
Sequence of Delta-type opioid receptor (Rattus norvegicus) (P33533 whole entry): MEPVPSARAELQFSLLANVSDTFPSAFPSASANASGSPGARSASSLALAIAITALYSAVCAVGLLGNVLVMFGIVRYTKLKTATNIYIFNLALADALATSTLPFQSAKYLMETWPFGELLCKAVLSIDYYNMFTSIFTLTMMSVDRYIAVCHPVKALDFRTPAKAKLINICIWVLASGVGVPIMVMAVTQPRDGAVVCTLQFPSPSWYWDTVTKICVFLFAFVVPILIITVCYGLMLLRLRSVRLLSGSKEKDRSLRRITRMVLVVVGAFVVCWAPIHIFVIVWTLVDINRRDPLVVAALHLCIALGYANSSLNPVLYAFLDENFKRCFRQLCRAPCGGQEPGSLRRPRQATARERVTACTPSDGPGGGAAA
Assay [14] has the same target. Conditions: C6.

T2 sequence (P33533 whole entry): as above

The term ED50 denotes the dose at which the effect has come halfway, by size or by number of responders. In the case of `Cc1cc(O)cc(C)c1C[C@H](N)C(=O)N[C@@H]1CCNc2ccc(Cc3ccccc3)cc21`, in the assay on Mus musculus [1], the outcome was inactive. Also, the Time with Mus musculus [2] came to 60 min. Besides, the Activity result in the assay on Mus musculus [3] was “Dose-dependent effect”. Besides, the ED50 in the assay on Mus musculus [3] (C57BL/6, Tail, 0.5 h) amounted to 3 mg/kg.
On to `CN1CC[C@]23c4c5ccc(O)c4O[C@H]2[C@@H](O)C=C[C@H]3[C@H]1C5`, for which the result with Mus musculus [4] was Active.
In general, Emax refers to the maximal effect, on the per cent scale that the assay sets. What is called pKi is the Ki on a negative log10 scale, so that one unit is a factor of ten. The low end stands for a large Ki, the high end for a small Ki. By pEC50 is commonly meant the EC50 on a negative log10 scale, so that one unit is a factor of ten. For `Cc1cc(O)cc(C)c1C[C@H](N)C(=O)N[C@@H]1CCNc2ccc(CC3Cc4ccccc4C3)cc21`, the results for the Emax in [5] and in [6] were 38% and 86%, respectively. In addition, the pKi in assay [7] is 8.39; on Mu-type opioid receptor [8] it was 9.80; in assay [11] it was 8.92. In [9], the EC50 entry was “Not Active”. Also, the pEC50 is 9.62 at Mu-type opioid receptor [10] and 7.17 in assay [12] (read-out: EC50).
`Cc1cc(O)cc(C)c1C[C@H](N)C(=O)N[C@@H]1CCNc2ccc(Cc3cccc4ccccc34)cc21`: the Emax in assay [6] is 93%; in [13], 15%. The EC50 result in [12] is “Not Active”.
As for `Cc1cc(O)cc(C)c1C[C@H](N)C(=O)N[C@@H]1CCNc2ccc(Cc3ccc4ccccc4c3)cc21`, the maximal effect (Emax) in [6] was 96%. Besides, the pKi in assay [7] is 8.00; in assay [11] it was 7.27. Also, the EC50 entry in assay [9] and in [12] was “Not Active” throughout. The molecule further registered a Ke in [14] of 34.3 nM.
Take `Cc1cc(O)cc(C)c1C[C@H](N)C(=O)N[C@@H]1CCNc2ccc(CCc3ccccc3)cc21`: in assay [6], the Emax was found to be 45%. Besides, the EC50 entry in assay [9] and in assay [12] was “Not Active” throughout.
